Format in all cases: functional, cell-based
The nature of assay [1]: Cytotoxicity against human AZ-521 cells assessed as cell viability after 48 hrs by MTT assay. The conditions noted are these: AZ-521, 48 h. The essentials: (§1)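 Cells seeded at 3 × 10^3 per well and exposed to compounds from 1 × 10^-4 to 1 × 10^-6 M for 48 h. MTT was then added for 3 h, formazan dissolved in 0.04 M HCl in 2-propanol, and absorbance read at 570 nm against 630 nm. IC50 is the concentration giving 50% growth inhibition, from triplicate assays.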
For orientation: Tetrazolium dyes change colour on reduction, which living cells bring about.

The next assay has as its system HL-60. The experiment in a line: Cytotoxicity against human HL60 cells assessed as cell viability after 48 hrs by MTT assay. The conditions noted are these: HL-60, 48 h. The method in brief:
as §1

In a further assay the test system is A549. The assay can be described thus: Cytotoxicity against human A549 cells assessed as cell viability after 48 hrs by MTT assay. The conditions noted are these: A549, 48 h. The essentials: as §1
Another assay relates to SK-BR-3. The assay can be described thus: Cytotoxicity against human SK-BR-3 cells assessed as cell viability after 48 hrs by MTT assay. The note with it: SK-BR-3, 48 h. The method in brief: as §1
Assay [2] in a line: Cytotoxicity against human CRL1579 cells assessed as cell viability after 48 hrs by MTT assay. The essentials: as §1

Bounds are passed on as bounds.

In the case of `CC=C(C)C(=O)O[C@H]1C[C@@H](OC(C)=O)[C@@]2(C(=O)OC)CO[C@H]3[C@H]4O[C@@H]5C6C[C@@H](O[C@@H]7OC=C[C@]67O)[C@]5(O)[C@@]4(C)[C@@H]4[C@@](OC)(C(=O)OC)OC[C@@]14[C@@H]32`, the IC50 (in assay [1]; in the assay on HL-60; with A549; in the assay with SK-BR-3; in assay [2]) was greater than 20 µM each time.
`CC(=O)O[C@@H]1C[C@H]2C(C)(C)C(=O)C=C[C@]2(C)[C@H]2CC[C@]3(C)C(=C(O)C(=O)[C@H]3c3ccoc3)[C@@]21C`: the IC50 (in assay [1]; in the assay on HL-60; in the assay on A549; with SK-BR-3; in assay [2]) was greater than 20 µM each time.
On to `CC(=O)O[C@@H]1C[C@H]2C(C)(C)C(=O)C=C[C@]2(C)[C@H]2CC[C@]3(C)C(=CC(=O)[C@]3(O)c3ccoc3)[C@@]21C`, for which the IC50 (usually the concentration needed to halve the response being measured) in assay [1] is greater than 20 µM; in the assay with HL-60, greater than 20 µM; with A549, greater than 20 µM; in the assay with SK-BR-3, greater than 20 µM; in assay [2] it was 19.1 µM.
Turning to `CC=C(C)C(=O)O[C@@H]1[C@@H]2OC[C@]3(C)[C@H](OC(C)=O)C[C@H](O)[C@](C)([C@H]4CC[C@@](C)([C@@H](C)[C@H]5COC(=O)C5)C[C@]14C)[C@@H]23`, the IC50 (in assay [1]; in the assay with HL-60; with A549; in the assay on SK-BR-3; in assay [2]) was greater than 20 µM in each case.
Turning to `CC(=O)O[C@@H]1C[C@H]2C(C)(C)C(=O)C=C[C@]2(C)[C@H]2CC[C@]3(C)C(=CC(=O)[C@H]3C3=CCOC3=O)[C@@]21C` [AZADIRADIONOLIDE], the IC50 is greater than 20 µM in assay [1]; greater than 20 µM in the assay on HL-60; greater than 20 µM with A549; 11.5 µM with SK-BR-3; greater than 20 µM in assay [2].
For `CC(=O)O[C@@H]1C[C@H]2C(C)(C)C(=O)C=C[C@]2(C)[C@H]2CC[C@@]3(C)[C@H](c4ccoc4)OC(=O)[C@H]4O[C@]43[C@@]21C` [GEDUNIN], the IC50 is 16.9 µM in assay [1]; 5.9 µM with HL-60; greater than 20 µM in the assay on A549; 8.3 µM in the assay on SK-BR-3; greater than 20 µM in assay [2].
For the compound `C/C=C(/C)C(=O)O[C@H]1C[C@@H](O)[C@@]2(C)CO[C@H]3[C@H]4O[C@@H]5C[C@@H](c6ccoc6)C(C)=C5[C@@]4(C)[C@H](CC(=O)OC)[C@]1(C)[C@@H]32`, the IC50 (in assay [1]; in the assay with HL-60; in the assay on A549; with SK-BR-3; in assay [2]) was greater than 20 µM each time.
Take `CC(=O)O[C@@H]1C[C@H]2C(C)(C)C(=O)C=C[C@]2(C)[C@H]2CC[C@]3(C)C(=CC(=O)[C@@H]3c3ccoc3)[C@@]21C` [17-EPIAZADIRADIONE]: the 50% inhibitory concentration (IC50) in assay [1] was greater than 20 µM; in the assay on HL-60, 12.6 µM; in the assay with A549, greater than 20 µM; in the assay with SK-BR-3, greater than 20 µM; in assay [2] it was greater than 20 µM.
For `CC(=O)O[C@@H]1C[C@H]2C(C)(C)C(=O)C=C[C@]2(C)[C@H]2CC[C@]3(C)OC(=O)C=C3[C@@]21C`, the IC50 (in assay [1]; in the assay with HL-60; in the assay with A549; with SK-BR-3; in assay [2]) was greater than 20 µM throughout.
On to `CC(=O)O[C@@H]1C[C@H]2C(C)(C)C(=O)C=C[C@]2(C)[C@H]2CC[C@@]3(C)CC(=O)C=C3[C@@]21C` [DESFURANOAZADIRADIONE], for which the half-inhibitory concentration (IC50) was greater than 20 µM in assay [1]; 19.8 µM in the assay on HL-60; greater than 20 µM in the assay with A549; greater than 20 µM in the assay on SK-BR-3; greater than 20 µM in assay [2].

These data come from ChEMBL document CHEMBL1773010, “Cytotoxic and apoptosis-inducing activities of limonoids from the seeds of Azadirachta indica (neem)” (J Nat Prod, 2011).
